This note sets out measurements from ChEMBL document CHEMBL4229485, “The design, synthesis, and evaluation of organic dithienopyrrole-based D-π-A dyes for use as sensitizers in photodynamic therapy” (Bioorg Med Chem Lett, 2018).

Broadly, the IC50 is the concentration that inhibits the measured activity by half.

The source made the active and inactive calls. The rule behind the calls is not given here.

Data set [1] in a line: Dark toxicity in human HeLa cells assessed as reduction in cell viability after 48 hrs by MTT assay. It counts as cell-based. A general note: Tetrazolium dyes change colour on reduction, which living cells bring about.
Data set [2] relates to HeLa. Description: Phototoxicity in human HeLa cells assessed as reduction in cell viability preincubated for 1 hr followed by LED light irradiation for 15 mins measured after 48 hrs by MTT assay. It counts as functional, cell-based. The settings on record: light or radiation study. The procedure, abridged: (§1)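 HeLa cells were treated with the sensitizer and photo-irradiated. IC50 is the sensitizer concentration that reduced viability by 50%, read from semi-logarithmic dose-response plots.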

Data set [3] deals with HeLa. The data set is described as follows: Phototoxicity in human HeLa cells assessed as reduction in cell viability preincubated for 1 hr followed by LED light irradiation for 60 mins measured after 48 hrs by MTT assay. It is filed as functional, cell-based. The settings on record: light or radiation study. The procedure, abridged:
as §1

Data set [4] concerns HEK293. The data set is described as follows: Phototoxicity in HEK293 cells assessed as reduction in cell viability preincubated for 1 hr followed by LED light irradiation for 15 mins measured after 48 hrs by MTT assay. It counts as functional, cell-based. The settings on record: Homo sapiens, HEK293, light or radiation study.
Data set [5] in a line: Dark toxicity in HEK293 cells assessed as reduction in cell viability measured after 48 hrs by MTT assay. It is filed as cell-based. The settings on record: human.
Data set [6] in a line: Dark toxicity in HEK293 cells assessed as inhibition of cell viability at 10 uM measured after 48 hrs by MTT assay relative to control. It is filed as cell-based. The settings on record: human, read-out: INH.
Data set [7] can be described thus: Induction of oxidative damage to human serum albumin assessed as oxidation of tryptophan residue at 10 uM after 15 to 45 mins by fluorescence assay. It is filed as functional. The procedure, abridged: (§2)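 Sensitizer (10 µM) and HSA (20 µM) in PBS were irradiated with white LED light (420–750 nm, 8.0 ± 0.5 mW/cm2). Photo-oxidation of HSA's single tryptophan was followed as the loss of its intrinsic fluorescence at around 350 nm.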

Data set [8] can be described thus: Induction of oxidative damage to human serum albumin assessed as oxidation of tryptophan residue at 10 uM after 15 to 45 mins in presence of ROS quencher L-ascorbic acid by fluorescence assay. It counts as functional. In a few lines:
as §2

The nature of data set [9]: Drug uptake in cytoplasm of human HeLa cells at 10 uM after 1 hr by Hoechst 33342 staining based confocal microscopic method. It counts as ADME, subcellular.
Data set [10] is described as follows: Drug uptake in nucleus of human HeLa cells at 10 uM after 1 hr by Hoechst 33342 staining based confocal microscopic method. It is filed as ADME, subcellular.

`COc1ccc(-c2cc3c(s2)c2sc(-c4ccc(/C=C(\C#N)C(=O)O)s4)cc2n3C(C)(C)C)cc1`: the IC50 in [1] stood at 43.4 µM; in [2] it was 0.19 µM; in data set [3], 0.063 µM; in data set [4], 0.043 µM. The IC50 at 48 h in data set [5] is greater than 10 µM. Also, the cytotoxicity at 48 h, 10 µM in data set [6] turned out to be 7%. Besides, the result in data set [7] and in data set [8] was Active. The Drug uptake entry in data set [9] and in data set [10] was “Active” each time.

In the case of `CC(C)(C)n1c2cc(-c3ccc(N(c4ccccc4)c4ccccc4)cc3)sc2c2sc(-c3ccc(/C=C4\SC(=S)N(CC(=O)O)C4=O)s3)cc21`, the IC50 amounted to 60.2 µM in data set [1] and 17.1 µM in [2]. Also, the outcome in data set [7] was inactive.

In the case of `CCCCN1C(=O)C(=C/C=C/C=C2\Oc3ccccc3N2CCCS(=O)(=O)O)C(=O)N(CCCC)C1=S`, the IC50 in [1] was greater than 100 µM; in data set [2], 16 µM.

As to `CN(C)c1ccc(-c2cc3c(s2)c2sc(-c4ccc(/C=C(\C#N)C(N)=O)s4)cc2n3C(C)(C)C)cc1`, the IC50 turned out to be 54 µM in data set [1] and 5 µM in [2]. For the same molecule, the result in data set [7] was inactive.

With `CC(C)(C)n1c2cc(-c3ccc(N(c4ccccc4)c4ccccc4)cc3)sc2c2sc(-c3ccc(C=O)s3)cc21`, the IC50 is 67 µM in data set [1] and 45 µM in data set [2]. In data set [7], the outcome was inactive.

Consider `CN(C)c1ccc(-c2cc3c(s2)c2sc(-c4ccc(/C=C5\SC(=S)N(CC(=O)O)C5=O)s4)cc2n3C(C)(C)C)cc1`, for which the IC50 in data set [1] was greater than 100 µM; in data set [2], 12.1 µM. Moreover, the result in data set [7] was inactive.

As to `CC(C)(C)n1c2cc(-c3ccc(N(c4ccccc4)c4ccccc4)cc3)sc2c2sc(-c3ccc(/C=C(\C#N)C(=O)O)s3)cc21`, the IC50 in data set [1] and in data set [2] was greater than 100 µM in each case. For the same molecule, the result in data set [7] was inactive.

For the molecule `COc1ccc(-c2cc3c(s2)c2sc(-c4ccc(/C=C(\C#N)C(N)=O)s4)cc2n3C(C)(C)C)cc1`, the results for the IC50 in [1] and in data set [2] were 15.7 µM and 0.56 µM, respectively. For the same molecule, the outcome in data set [7] was Active.

Turning to `CC(C)(C)n1c2cc(-c3ccc(N(c4ccccc4)c4ccccc4)cc3)sc2c2sc(-c3ccc(/C=C(\C#N)C(N)=O)s3)cc21`, the IC50 in data set [1] and in data set [2] was greater than 100 µM throughout. Also, the result in data set [7] was inactive.

For the molecule `COc1ccc(-c2cc3c(s2)c2sc(-c4ccc(/C=C5\C(=O)N(CCO)C(=O)C(C#N)=C5C)s4)cc2n3C(C)(C)C)cc1`, the IC50 was found to be 60 µM in [1] and 15.9 µM in [2].

Consider `CN(C)c1ccc(-c2cc3c(s2)c2sc(-c4ccc(/C=C(\C#N)C(=O)O)s4)cc2n3C(C)(C)C)cc1`, for which the figures for the IC50 in data set [1] and in data set [2] were 15.5 µM and 0.6 µM, respectively. Besides, the result in [7] was Active.

With `C=CC1=C(C)c2cc3[nH]c(cc4nc(cc5[nH]c(cc1n2)c(C)c5C=C)C(C)=C4CCC(=O)O)c(CCC(=O)O)c3C`, the IC50 in data set [1] was 12.5 µM; in data set [2], 0.75 µM.

With `COc1ccc(-c2cc3c(s2)c2sc(-c4ccc(C=O)s4)cc2n3C(C)(C)C)cc1`, the IC50 in [1] amounted to 68.6 µM; in data set [2] it was 3.8 µM. For the same molecule, the result in data set [7] was inactive.

Turning to `N#C/C(=C\c1ccc(-c2ccc(-c3ccc(N(c4ccccc4)c4ccccc4)cc3)s2)s1)C(=O)O`, the IC50 was found to be 21.9 µM in [1], 0.21 µM in [2] and 0.16 µM in data set [4]. The IC50 at 48 h in [5] is greater than 10 µM. In addition, the cytotoxicity at 48 h, 10 µM in data set [6] was 32%.

As to `CN(C)c1ccc(-c2cc3c(s2)c2sc(-c4ccc(C=O)s4)cc2n3C(C)(C)C)cc1`, the IC50 in [1] is greater than 10 µM; in [2], 2.5 µM. The outcome in data set [7] was inactive.

Turning to `COc1ccc(-c2cc3c(s2)c2sc(-c4ccc(/C=C5\SC(=S)N(CC(=O)O)C5=O)s4)cc2n3C(C)(C)C)cc1`, the IC50 came to 63.9 µM in data set [1] and 5.7 µM in data set [2]. In addition, in [7], the outcome was inactive.
